Measured values published in publication PMC3975472 (Biomolecules & Therapeutics, 2014).
Where a name gives a salt, the structure may show the parent alone.

Key:
[1] = test system: 9 cytochrome P450 (CYP) family members (CYP1A2, CYP2A6, CYP2B6, CYP2C8, CYP2C9, CYP2C19, CYP2D6, CYP2E1, and CYP3A4); assay: Cocktail probe assay in pooled HLMs, all 9 CYP isoforms together; assay type: in vitro ADME, human; conditions: 0–50 μM, 37°C 60 min
Outline: (§1)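 Pooled HLMs (0.1 mg) in 0.1 M potassium phosphate, pH 7.4, with cocktail probe substrates, NADPH-generating system and test compound (0.1–25 μM, six levels). Pre-incubation with NADPH for 0 or 15 min (reference inhibitor: 20 min), then 60 min at 37°C. Stopped with acidified acetonitrile plus terfenadine internal standard; metabolites by LC-MS/MS (MRM). IC50 from percent activity vs log[I]; duplicates.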

CYP1A2 = target: T1, CYP1A2 (Homo sapiens, UniProt P05177); assay: Cocktail probe assay in pooled HLMs: CYP1A2-catalyzed phenacetin O-deethylase; assay type: in vitro ADME; conditions: pre-incubation 20 min with NADPH, mean of duplicates
T1 sequence (P05177 1-516): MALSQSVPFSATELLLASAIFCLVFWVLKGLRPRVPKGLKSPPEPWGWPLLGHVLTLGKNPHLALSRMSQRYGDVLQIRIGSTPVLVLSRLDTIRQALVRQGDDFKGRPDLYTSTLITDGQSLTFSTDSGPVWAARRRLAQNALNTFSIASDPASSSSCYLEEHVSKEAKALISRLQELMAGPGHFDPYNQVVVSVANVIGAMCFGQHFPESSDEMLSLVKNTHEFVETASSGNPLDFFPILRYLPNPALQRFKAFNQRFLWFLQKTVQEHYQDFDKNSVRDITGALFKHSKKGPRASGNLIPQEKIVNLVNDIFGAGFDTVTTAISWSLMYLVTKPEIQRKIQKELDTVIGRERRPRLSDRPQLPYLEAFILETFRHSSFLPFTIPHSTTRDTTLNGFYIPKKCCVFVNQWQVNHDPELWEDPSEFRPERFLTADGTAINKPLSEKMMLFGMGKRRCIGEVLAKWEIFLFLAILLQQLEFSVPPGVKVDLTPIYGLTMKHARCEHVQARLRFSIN
Outline: as §1

CYP2C9 = CYP2C9 (Homo sapiens, UniProt P11712); assay: Cocktail probe assay in pooled HLMs: CYP2C9-catalyzed diclofenac 4′-hydroxylase; assay type: in vitro ADME; conditions: pre-incubation 20 min with NADPH, mean of duplicates
Chain of CYP2C9 (P11712 whole entry): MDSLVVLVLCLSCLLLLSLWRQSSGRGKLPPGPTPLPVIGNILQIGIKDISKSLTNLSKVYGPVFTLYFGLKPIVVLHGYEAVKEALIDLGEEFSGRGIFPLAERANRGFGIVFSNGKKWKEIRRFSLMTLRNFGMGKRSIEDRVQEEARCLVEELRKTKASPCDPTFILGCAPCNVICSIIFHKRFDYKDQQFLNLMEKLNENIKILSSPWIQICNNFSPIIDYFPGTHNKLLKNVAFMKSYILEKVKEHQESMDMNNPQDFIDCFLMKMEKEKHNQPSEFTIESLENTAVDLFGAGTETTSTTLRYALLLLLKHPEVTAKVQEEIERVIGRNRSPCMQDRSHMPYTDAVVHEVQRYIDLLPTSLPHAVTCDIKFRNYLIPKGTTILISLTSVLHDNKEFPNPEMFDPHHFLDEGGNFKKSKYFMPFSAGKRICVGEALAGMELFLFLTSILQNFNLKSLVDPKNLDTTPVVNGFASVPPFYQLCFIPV
Outline: as §1

CYP2A6 = target: T2, CYP2A6 (Homo sapiens, UniProt P11509); assay: Cocktail probe assay in pooled HLMs: CYP2A6-catalyzed coumarin 7-hydroxylase; assay type: in vitro ADME; conditions: pre-incubation 20 min with NADPH, mean of duplicates
T2 sequence (P11509 1-494): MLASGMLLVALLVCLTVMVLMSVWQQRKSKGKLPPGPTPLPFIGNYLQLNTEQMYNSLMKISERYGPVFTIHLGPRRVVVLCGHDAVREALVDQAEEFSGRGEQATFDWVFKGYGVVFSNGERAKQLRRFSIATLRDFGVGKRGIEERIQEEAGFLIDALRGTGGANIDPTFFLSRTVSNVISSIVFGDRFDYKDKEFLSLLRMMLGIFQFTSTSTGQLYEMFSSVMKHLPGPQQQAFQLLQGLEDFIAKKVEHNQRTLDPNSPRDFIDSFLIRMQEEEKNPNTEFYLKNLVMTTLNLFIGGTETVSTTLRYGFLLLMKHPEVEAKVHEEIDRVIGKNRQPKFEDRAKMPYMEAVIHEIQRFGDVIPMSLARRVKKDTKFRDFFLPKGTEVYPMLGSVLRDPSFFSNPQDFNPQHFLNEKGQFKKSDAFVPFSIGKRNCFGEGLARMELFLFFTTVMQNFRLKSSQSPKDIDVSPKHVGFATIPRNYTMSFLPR
Outline: as §1

CYP2D6 = CYP2D6 (Homo sapiens, UniProt P10635); assay type: in vitro ADME; conditions: IC50, HLMs, pre-incubation 20 min with NADPH, mean of duplicates
Chain of CYP2D6 (P10635 whole entry): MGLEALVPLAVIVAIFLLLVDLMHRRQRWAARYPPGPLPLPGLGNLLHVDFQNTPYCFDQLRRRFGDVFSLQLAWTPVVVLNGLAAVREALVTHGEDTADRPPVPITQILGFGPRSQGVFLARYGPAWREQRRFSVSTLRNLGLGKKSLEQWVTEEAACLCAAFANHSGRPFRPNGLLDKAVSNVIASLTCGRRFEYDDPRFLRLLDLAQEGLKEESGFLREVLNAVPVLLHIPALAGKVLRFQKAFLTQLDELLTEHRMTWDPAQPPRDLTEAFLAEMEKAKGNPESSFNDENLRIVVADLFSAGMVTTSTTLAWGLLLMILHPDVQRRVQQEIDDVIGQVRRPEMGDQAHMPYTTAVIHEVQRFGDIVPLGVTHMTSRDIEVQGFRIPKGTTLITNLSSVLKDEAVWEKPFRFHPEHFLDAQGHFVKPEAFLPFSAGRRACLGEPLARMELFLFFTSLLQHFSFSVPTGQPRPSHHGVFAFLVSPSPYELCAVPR
Outline: as §1

CYP2C8 = target: T3, CYP2C8 (Homo sapiens, UniProt P10632); assay: Cocktail probe assay in pooled HLMs: CYP2C8-catalyzed amodiaquine N-deethylase; assay type: in vitro ADME; conditions: pre-incubation 20 min with NADPH, mean of duplicates
T3 sequence (P10632 1-490): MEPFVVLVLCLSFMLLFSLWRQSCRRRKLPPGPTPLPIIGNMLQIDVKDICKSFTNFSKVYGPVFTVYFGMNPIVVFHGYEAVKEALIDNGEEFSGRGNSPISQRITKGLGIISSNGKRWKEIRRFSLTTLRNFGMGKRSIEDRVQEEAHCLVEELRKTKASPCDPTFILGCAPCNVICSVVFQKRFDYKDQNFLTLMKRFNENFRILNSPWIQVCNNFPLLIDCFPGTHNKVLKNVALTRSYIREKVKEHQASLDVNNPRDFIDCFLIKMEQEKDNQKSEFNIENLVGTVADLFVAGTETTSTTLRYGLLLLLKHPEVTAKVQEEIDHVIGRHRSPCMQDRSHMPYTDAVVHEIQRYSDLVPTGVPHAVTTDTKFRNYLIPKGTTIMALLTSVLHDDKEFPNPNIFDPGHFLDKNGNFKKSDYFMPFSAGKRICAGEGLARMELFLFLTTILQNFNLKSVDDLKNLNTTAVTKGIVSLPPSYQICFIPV
Outline: as §1

CYP2B6 = target: T4, CYP2B6 (Homo sapiens, UniProt P20813); assay: Cocktail probe assay in pooled HLMs: CYP2B6-catalyzed bupropion hydroxylase; assay type: in vitro ADME; conditions: pre-incubation 20 min with NADPH, mean of duplicates
T4 sequence (P20813 1-491): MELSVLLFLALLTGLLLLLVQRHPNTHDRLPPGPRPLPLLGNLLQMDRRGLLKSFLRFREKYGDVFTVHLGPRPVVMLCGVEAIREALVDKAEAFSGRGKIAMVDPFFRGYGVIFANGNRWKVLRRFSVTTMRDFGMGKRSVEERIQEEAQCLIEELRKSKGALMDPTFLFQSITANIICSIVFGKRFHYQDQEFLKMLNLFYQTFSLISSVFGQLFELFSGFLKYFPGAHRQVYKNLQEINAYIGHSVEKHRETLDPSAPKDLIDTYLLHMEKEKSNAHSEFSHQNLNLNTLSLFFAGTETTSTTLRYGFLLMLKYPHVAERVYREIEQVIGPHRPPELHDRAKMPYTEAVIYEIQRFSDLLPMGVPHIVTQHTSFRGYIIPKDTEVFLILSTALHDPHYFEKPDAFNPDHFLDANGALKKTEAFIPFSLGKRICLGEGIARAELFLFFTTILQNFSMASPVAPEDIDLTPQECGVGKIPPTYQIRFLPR
Outline: as §1

CYP2E1 = CYP2E1 (Homo sapiens, UniProt P05181); assay type: in vitro ADME; conditions: IC50, HLMs, pre-incubation 20 min with NADPH, mean of duplicates
Chain of CYP2E1 (P05181 whole entry): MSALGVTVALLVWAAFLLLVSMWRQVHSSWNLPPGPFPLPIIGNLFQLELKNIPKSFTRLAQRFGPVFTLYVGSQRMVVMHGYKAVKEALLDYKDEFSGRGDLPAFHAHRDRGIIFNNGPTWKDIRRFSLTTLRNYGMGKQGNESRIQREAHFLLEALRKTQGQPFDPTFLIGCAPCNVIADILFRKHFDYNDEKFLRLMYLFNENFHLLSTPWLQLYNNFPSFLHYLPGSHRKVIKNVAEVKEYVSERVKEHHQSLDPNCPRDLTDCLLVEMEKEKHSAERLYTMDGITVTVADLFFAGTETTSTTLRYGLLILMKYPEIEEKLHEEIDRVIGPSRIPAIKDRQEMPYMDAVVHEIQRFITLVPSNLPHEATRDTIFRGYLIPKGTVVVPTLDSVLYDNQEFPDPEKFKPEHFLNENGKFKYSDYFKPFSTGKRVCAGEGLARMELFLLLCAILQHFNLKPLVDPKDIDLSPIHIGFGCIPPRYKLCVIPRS
Outline: as §1

CYP2C19 = CYP2C19 (Homo sapiens, UniProt P33261); assay: Cocktail probe assay in pooled HLMs: CYP2C19-catalyzed omeprazole 5-hydroxylase; assay type: in vitro ADME; conditions: pre-incubation 20 min with NADPH, mean of duplicates
Chain of CYP2C19 (P33261 whole entry): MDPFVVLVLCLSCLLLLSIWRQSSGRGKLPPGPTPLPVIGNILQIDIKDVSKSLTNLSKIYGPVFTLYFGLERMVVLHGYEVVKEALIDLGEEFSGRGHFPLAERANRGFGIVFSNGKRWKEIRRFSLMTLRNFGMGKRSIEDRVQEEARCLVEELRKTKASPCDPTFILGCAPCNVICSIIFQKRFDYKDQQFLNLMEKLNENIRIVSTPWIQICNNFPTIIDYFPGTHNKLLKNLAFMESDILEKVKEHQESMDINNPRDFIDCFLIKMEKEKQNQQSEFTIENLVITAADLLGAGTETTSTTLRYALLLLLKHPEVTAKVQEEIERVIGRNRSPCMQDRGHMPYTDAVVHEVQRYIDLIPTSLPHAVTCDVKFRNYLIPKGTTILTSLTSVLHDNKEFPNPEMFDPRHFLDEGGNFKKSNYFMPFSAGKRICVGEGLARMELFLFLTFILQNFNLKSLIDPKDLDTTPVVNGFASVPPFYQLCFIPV
Outline: as §1

Q: How did the “inhibitory effects on the activities of all 9 CYPs” value [1] turn out when CC(=O)Oc1c2oc3cc(O)c(O)cc3c2c(OC(C)=O)c2oc3cc(O)c(O)cc3c12 [Polyozellin, polyozellin] was run?
A: weak inhibitory effects

Q: Which results are given for CCCC(C(=O)OCCN(CC)CC)(c1ccccc1)c1ccccc1 [SKF-525A, 2-diethylaminoethyl-2,2-diphenylvalerate-HCl]?
A: IC50 (CYP1A2): > 50 µM; IC50 (CYP2C9): 33.4 µM; IC50 (CYP2A6): > 50 µM; IC50 (CYP2D6): 3.5 µM; IC50 (CYP2C8): 26.5 µM; IC50 (CYP2B6): 0.9 µM; IC50 (CYP2E1): > 50 µM; IC50 (CYP2C19): 2.1 µM
